# Source: ChEMBL document CHEMBL1148749, “Targeting plague virulence factors: a combined machine learning method and multiple conformational virtual screening for the discovery of Yersinia protein kinase A inhibitors” (J Med Chem, 2007)
# Legend:
# [1] = Inhibition of Yersinia sp. PKA
# Procedure, shortened: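 YpkA kinase activity measured by radiological assay with enzyme at 0.15 μM; IC50 values determined from this assay.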
# [2] = Inhibition of MAPK; design: species or system Homo sapiens
# [3] = molecular target: Protein kinase C (PKC); assay: Inhibition of PKC; design: species or system Homo sapiens
Compound,IC50 [1],IC50 [2],IC50 [3]
O=C1c2ccccc2C(=O)c2cc(S(=O)(=O)Nc3cccc([N+](=O)[O-])c3)ccc21,19.8 µM,> 200 µM,165 µM
O=C1Nc2ccc(Br)cc2/C1=C1/SC(=S)N(c2cccc(Cl)c2)C1=O,1.81 µM,2.45 µM,> 200 µM
O=C1NC(=O)C(=Cc2ccc(Sc3ccc(Cl)cc3)c([N+](=O)[O-])c2)C(=O)N1,5.87 µM,63 µM,> 200 µM
C=CCN1C(=O)NC(=O)/C(=C/c2ccc(-c3cc([N+](=O)[O-])ccc3Cl)o2)C1=O,9.72 µM,54.5 µM,205.16 µM
